Source: ChEMBL document CHEMBL2157922, “Synthesis and antifungal activity of diverse C-2 pyridinyl and pyridinylvinyl substituted quinolines” (2012)
Converted amounts (≈) assume the structure as drawn. Values belong to the compound of their own block, whether it stands above or below them.

Key:
Cryptococcus neoformans [1] = experiment: Antifungal activity against Cryptococcus neoformans ATCC 32264 after 48 hrs by broth microdilution technique; type: functional; conditions: ATCC 32264, 48 h
Procedure, shortened: (§1)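 Yeasts were tested by CLSI broth microdilution in RPMI-1640 buffered to pH 7.0 with MOPS, with compound from 250 down to 0.98 in DMSO stocks. Trays were held at 30 °C in a moist, dark chamber. MIC100, the lowest concentration giving total visual inhibition against the growth control, was read by eye at 48 h.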

Aspergillus flavus = experiment: Antifungal activity against Aspergillus flavus ATCC 9170 after 48 hrs by broth microdilution technique; type: functional; conditions: ATCC 9170, 48 h
Procedure, shortened: (§2)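 Moulds and dermatophytes were run by CLSI broth microdilution in MOPS-buffered RPMI-1640 at pH 7.0. Aspergillus was incubated at 30 °C and dermatophytes at 28–30 °C, in a moist, dark chamber. MIC100, the lowest concentration with no visible growth, was read visually at a time set by growth of the control fungus.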

Aspergillus niger = experiment: Antifungal activity against Aspergillus niger ATCC 9029 after 48 hrs by broth microdilution technique; type: functional; conditions: ATCC 9029, 48 h; procedure, shortened: as §2
Nannizzia gypsea = experiment: Antifungal activity against Microsporum gypseum CCC 115 after 48 hrs by broth microdilution technique; type: functional; conditions: CCC 115, 48 h; procedure, shortened: as §2
Trichophyton rubrum = experiment: Antifungal activity against Trichophyton rubrum CCC 113 after 48 hrs by broth microdilution technique; type: functional; conditions: CCC 113, 48 h
[2] = tested on: Trichophyton mentagrophytes; experiment: Antifungal activity against Trichophyton mentagrophytes ATCC 9972 after 48 hrs by broth microdilution technique; type: functional; conditions: ATCC 9972, 48 h; procedure, shortened: as §2
Saccharomyces cerevisiae = experiment: Antifungal activity against Saccharomyces cerevisiae ATCC 9763 after 48 hrs by broth microdilution technique; type: functional; conditions: ATCC 9763, 48 h; procedure, shortened: as §1
Aspergillus fumigatus = experiment: Antifungal activity against Aspergillus fumigatus ATCC 26934 after 48 hrs by broth microdilution technique; type: functional; conditions: ATCC 26934, 48 h; procedure, shortened: as §2
Candida albicans [3] = experiment: Antifungal activity against Candida albicans ATCC 10231 after 48 hrs by broth microdilution technique; type: functional; conditions: ATCC 10231, 48 h; procedure, shortened: as §1
Candida albicans [4] = experiment: Antifungal activity against Candida albicans CCC 125 after 48 hrs by broth microdilution technique; type: functional; conditions: CCC 125, 48 h
Cryptococcus neoformans [5] = experiment: Antifungal activity against Cryptococcus neoformans IM 972751 after 48 hrs by broth microdilution technique; type: functional; conditions: IM 972751, 48 h
Procedure, shortened: (§3)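 C. neoformans was tested by 96-well RPMI-1640 microdilution, with DMSO-matched growth and sterility control wells. Plates were incubated 48 h at 30 °C in a moist, dark chamber and read at OD405. % inhibition = 100 − (CTW − SCW)/(GCW − SCW), in duplicate. For the clinical isolates, MIC80 and MIC50 are the lowest concentrations giving 80% and 50% inhibition.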

Candida albicans [6] = experiment: Antifungal activity against Candida albicans CCC 126 after 48 hrs by broth microdilution technique; type: functional; conditions: CCC 126, 48 h
Cryptococcus neoformans [7] = experiment: Antifungal activity against Cryptococcus neoformans IM 983040 after 48 hrs by broth microdilution technique; type: functional; conditions: IM 983040, 48 h; procedure, shortened: as §3
Cryptococcus neoformans [8] = experiment: Antifungal activity against Cryptococcus neoformans IM 972724 after 48 hrs by broth microdilution technique; type: functional; conditions: IM 972724, 48 h; procedure, shortened: as §3
Candida parapsilosis = experiment: Antifungal activity against Candida parapsilosis CCC 124 after 48 hrs by broth microdilution technique; type: functional; conditions: Lodderomyces parapsilosis, CCC 124, 48 h
Candida albicans [9] = experiment: Antifungal activity against Candida albicans CCC 130 after 48 hrs by broth microdilution technique; type: functional; conditions: CCC 130, 48 h
Cryptococcus neoformans [10] = experiment: Antifungal activity against Cryptococcus neoformans IM 00319 after 48 hrs by broth microdilution technique; type: functional; conditions: IM 00319, 48 h; procedure, shortened: as §3
Cryptococcus neoformans [11] = experiment: Antifungal activity against Cryptococcus neoformans IM 983036 after 48 hrs by broth microdilution technique; type: functional; conditions: IM 983036, 48 h; procedure, shortened: as §3
Candida albicans [12] = experiment: Antifungal activity against Candida albicans CCC 130 after 24 hrs by broth microdilution technique; conditions: CCC 130, 24 h
Cryptococcus neoformans [13] = experiment: Antifungal activity against Cryptococcus neoformans IM 042074 after 48 hrs by broth microdilution technique; type: functional; conditions: IM 042074, 48 h; procedure, shortened: as §3
Cryptococcus neoformans [14] = experiment: Antifungal activity against Cryptococcus neoformans ATCC 32264 at 31.2 ug/ml after 48 hrs; type: functional; conditions: ATCC 32264, 48 h; procedure, shortened: as §3
Candida albicans [15] = experiment: Antifungal activity against Candida albicans CCC 129 after 48 hrs by broth microdilution technique; type: functional; conditions: CCC 129, 48 h
Pichia kudriavzevii = experiment: Antifungal activity against Candida krusei CCC 117 after 48 hrs by broth microdilution technique; type: functional; conditions: CCC 117, 48 h
Nakaseomyces glabratus = experiment: Antifungal activity against Candida glabrata CCC 115 after 48 hrs by broth microdilution technique; type: functional; conditions: CCC 115, 48 h
Candida albicans [16] = experiment: Antifungal activity against Candida albicans CCC 128 after 48 hrs by broth microdilution technique; type: functional; conditions: CCC 128, 48 h
Candida tropicalis = experiment: Antifungal activity against Candida tropicalis CCC 131 after 48 hrs by broth microdilution technique; type: functional; conditions: CCC 131, 48 h
Candida albicans [17] = experiment: Antifungal activity against Candida albicans CCC 127 after 48 hrs by broth microdilution technique; type: functional; conditions: CCC 127, 48 h

SMILES: C(=C\c1ccc2ccccc2n1)/c1cccnc1
MFC (Cryptococcus neoformans [1]): 250 µg/mL (≈ 1080 µM)
MIC (Cryptococcus neoformans [1]): 125 µg/mL (≈ 538 µM)
MFC (Aspergillus flavus): > 250 µg/mL
MIC (Aspergillus flavus): 125 µg/mL (≈ 538 µM)
MFC (Aspergillus niger): > 250 µg/mL
MIC (Aspergillus niger): 125 µg/mL (≈ 538 µM)
MFC (Nannizzia gypsea): 250 µg/mL (≈ 1080 µM)
MIC (Nannizzia gypsea): 62 µg/mL (≈ 267 µM)
MFC (Trichophyton rubrum): 250 µg/mL (≈ 1080 µM)
MIC (Trichophyton rubrum): 62 µg/mL (≈ 267 µM)
MFC [2]: 250 µg/mL (≈ 1080 µM)
MIC [2]: 62 µg/mL (≈ 267 µM)
MFC (Saccharomyces cerevisiae): > 250 µg/mL
MIC (Saccharomyces cerevisiae): 250 µg/mL (≈ 1080 µM)
MFC (Aspergillus fumigatus): > 250 µg/mL
MIC (Aspergillus fumigatus): 125 µg/mL (≈ 538 µM)
MFC (Candida albicans [3]): > 250 µg/mL
MIC (Candida albicans [3]): 250 µg/mL (≈ 1080 µM)

SMILES: Clc1ccc2nc(-c3ccncc3)ccc2c1
MFC (Cryptococcus neoformans [1]): 250 µg/mL (≈ 1040 µM)
MIC (Cryptococcus neoformans [1]): 125 µg/mL (≈ 519 µM)
MIC (Aspergillus flavus): > 250 µg/mL
MIC (Aspergillus niger): > 250 µg/mL
MFC (Nannizzia gypsea): 125 µg/mL (≈ 519 µM)
MIC (Nannizzia gypsea): 125 µg/mL (≈ 519 µM)
MFC (Trichophyton rubrum): 125 µg/mL (≈ 519 µM)
MIC (Trichophyton rubrum): 125 µg/mL (≈ 519 µM)
MFC [2]: 125 µg/mL (≈ 519 µM)
MIC [2]: 125 µg/mL (≈ 519 µM)
MIC (Saccharomyces cerevisiae): > 250 µg/mL
MIC (Aspergillus fumigatus): > 250 µg/mL
MIC (Candida albicans [3]): > 250 µg/mL

The next compounds have a lower MIC (Cryptococcus neoformans [1]) than those just listed; values first:

MIC (Cryptococcus neoformans [1]): 62 µg/mL (≈ 258 µM)
MIC (Aspergillus flavus): > 250 µg/mL
MIC (Aspergillus niger): > 250 µg/mL
MIC (Nannizzia gypsea): 31 µg/mL (≈ 129 µM)
MIC (Trichophyton rubrum): 31 µg/mL (≈ 129 µM)
MIC [2]: 31 µg/mL (≈ 129 µM)
MIC (Saccharomyces cerevisiae): > 250 µg/mL
MIC (Aspergillus fumigatus): > 250 µg/mL
MIC (Candida albicans [3]): > 250 µg/mL
SMILES: Clc1ccc2nc(-c3cccnc3)ccc2c1
MFC (Cryptococcus neoformans [1]): 125 µg/mL (≈ 519 µM)
MFC (Nannizzia gypsea): 125 µg/mL (≈ 519 µM)
MFC (Trichophyton rubrum): 125 µg/mL (≈ 519 µM)
MFC [2]: 125 µg/mL (≈ 519 µM)

MIC (Cryptococcus neoformans [1]): 62 µg/mL (≈ 276 µM)
MIC (Aspergillus flavus): 125 µg/mL (≈ 557 µM)
MIC (Aspergillus niger): 250 µg/mL (≈ 1110 µM)
MIC (Nannizzia gypsea): 62 µg/mL (≈ 276 µM)
MIC (Trichophyton rubrum): 62 µg/mL (≈ 276 µM)
MIC [2]: 62 µg/mL (≈ 276 µM)
MIC (Saccharomyces cerevisiae): > 250 µg/mL
MIC (Aspergillus fumigatus): 125 µg/mL (≈ 557 µM)
MIC (Candida albicans [3]): > 250 µg/mL
SMILES: Fc1ccc2nc(-c3cccnc3)ccc2c1
MFC (Cryptococcus neoformans [1]): 250 µg/mL (≈ 1110 µM)
MFC (Aspergillus flavus): 250 µg/mL (≈ 1110 µM)
MFC (Aspergillus niger): > 250 µg/mL
MFC (Nannizzia gypsea): 62 µg/mL (≈ 276 µM)
MFC (Trichophyton rubrum): 62 µg/mL (≈ 276 µM)
MFC [2]: 62 µg/mL (≈ 276 µM)
MFC (Aspergillus fumigatus): 250 µg/mL (≈ 1110 µM)

MIC (Cryptococcus neoformans [1]): 62 µg/mL (≈ 281 µM)
MIC50 (Cryptococcus neoformans [1]): 7.8 µg/mL (≈ 35.4 µM)
MIC80 (Cryptococcus neoformans [1]): 31.2 µg/mL (≈ 142 µM)
MIC (Aspergillus flavus): 62 µg/mL (≈ 281 µM)
MIC50 (Candida albicans [4]): 31.2 µg/mL (≈ 142 µM)
MIC80 (Candida albicans [4]): 125 µg/mL (≈ 567 µM)
MIC50 (Cryptococcus neoformans [5]): 7.8 µg/mL (≈ 35.4 µM)
MIC80 (Cryptococcus neoformans [5]): 31.2 µg/mL (≈ 142 µM)
MIC (Aspergillus niger): 125 µg/mL (≈ 567 µM)
MIC50 (Candida albicans [6]): 31.2 µg/mL (≈ 142 µM)
MIC80 (Candida albicans [6]): 62.5 µg/mL (≈ 284 µM)
MIC50 (Cryptococcus neoformans [7]): 7.8 µg/mL (≈ 35.4 µM)
MIC80 (Cryptococcus neoformans [7]): 31.2 µg/mL (≈ 142 µM)
MIC (Nannizzia gypsea): 62 µg/mL (≈ 281 µM)
MIC50 (Cryptococcus neoformans [8]): 15.6 µg/mL (≈ 70.8 µM)
MIC80 (Cryptococcus neoformans [8]): 31.2 µg/mL (≈ 142 µM)
MIC50 (Candida parapsilosis): 7.8 µg/mL (≈ 35.4 µM)
MIC80 (Candida parapsilosis): 31.2 µg/mL (≈ 142 µM)
MIC80 (Candida albicans [9]): 125 µg/mL (≈ 567 µM)
MIC50 (Cryptococcus neoformans [10]): 15.6 µg/mL (≈ 70.8 µM)
MIC80 (Cryptococcus neoformans [10]): 31.2 µg/mL (≈ 142 µM)
MIC50 (Cryptococcus neoformans [11]): 31.2 µg/mL (≈ 142 µM)
MIC80 (Cryptococcus neoformans [11]): 62.5 µg/mL (≈ 284 µM)
MIC50 (Candida albicans [12]): 62.5 µg/mL (≈ 284 µM)
MIC50 (Cryptococcus neoformans [13]): 15.6 µg/mL (≈ 70.8 µM)
MIC80 (Cryptococcus neoformans [13]): 31.2 µg/mL (≈ 142 µM)
MIC50 (Candida albicans [15]): 62.5 µg/mL (≈ 284 µM)
MIC80 (Candida albicans [15]): 125 µg/mL (≈ 567 µM)
MIC (Trichophyton rubrum): 62 µg/mL (≈ 281 µM)
MIC [2]: 62 µg/mL (≈ 281 µM)
MIC50 (Pichia kudriavzevii): 31.2 µg/mL (≈ 142 µM)
MIC80 (Pichia kudriavzevii): 62.5 µg/mL (≈ 284 µM)
MIC50 (Nakaseomyces glabratus): 7.8 µg/mL (≈ 35.4 µM)
MIC80 (Nakaseomyces glabratus): 15.6 µg/mL (≈ 70.8 µM)
MIC50 (Candida albicans [16]): 31.2 µg/mL (≈ 142 µM)
MIC80 (Candida albicans [16]): 125 µg/mL (≈ 567 µM)
MIC (Saccharomyces cerevisiae): 62 µg/mL (≈ 281 µM)
MIC50 (Candida tropicalis): 15.6 µg/mL (≈ 70.8 µM)
MIC80 (Candida tropicalis): 125 µg/mL (≈ 567 µM)
MIC (Aspergillus fumigatus): 62 µg/mL (≈ 281 µM)
MIC50 (Candida albicans [17]): 31.2 µg/mL (≈ 142 µM)
MIC80 (Candida albicans [17]): 125 µg/mL (≈ 567 µM)
MIC (Candida albicans [3]): 125 µg/mL (≈ 567 µM)
MIC50 (Candida albicans [3]): 15.6 µg/mL (≈ 70.8 µM)
MIC80 (Candida albicans [3]): 31.2 µg/mL (≈ 142 µM)
SMILES: Cc1ccc2nc(-c3ccncc3)ccc2c1
MFC (Cryptococcus neoformans [1]): 125 µg/mL (≈ 567 µM)
MFC (Aspergillus flavus): 125 µg/mL (≈ 567 µM)
MFC (Aspergillus niger): 250 µg/mL (≈ 1130 µM)
MFC (Nannizzia gypsea): 62 µg/mL (≈ 281 µM)
inhibition at 31.2 µg/mL (Cryptococcus neoformans [14]): 80%
MFC (Trichophyton rubrum): 62 µg/mL (≈ 281 µM)
MFC [2]: 62 µg/mL (≈ 281 µM)
MFC (Saccharomyces cerevisiae): 125 µg/mL (≈ 567 µM)
MFC (Aspergillus fumigatus): 125 µg/mL (≈ 567 µM)
MFC (Candida albicans [3]): 250 µg/mL (≈ 1130 µM)
